Assay results from ChEMBL document CHEMBL4609993, “The architecture of hydrogen and sulfur σ-hole interactions explain differences in the inhibitory potency of C-β-d-glucopyranosyl thiazoles, imidazoles and an N-β-d glucopyranosyl tetrazole for human liver glycogen phosphorylase and offer new insights to structure-based design” (Bioorg Med Chem, 2020).

How the values were obtained:
[1] = biological target: T1, Glycogen phosphorylase, liver form (Homo sapiens, UniProt P06737); assay: Inhibition of human liver GPa using Glc-1-P as substrate incubated for 15 mins
T1 sequence (P06737 whole entry): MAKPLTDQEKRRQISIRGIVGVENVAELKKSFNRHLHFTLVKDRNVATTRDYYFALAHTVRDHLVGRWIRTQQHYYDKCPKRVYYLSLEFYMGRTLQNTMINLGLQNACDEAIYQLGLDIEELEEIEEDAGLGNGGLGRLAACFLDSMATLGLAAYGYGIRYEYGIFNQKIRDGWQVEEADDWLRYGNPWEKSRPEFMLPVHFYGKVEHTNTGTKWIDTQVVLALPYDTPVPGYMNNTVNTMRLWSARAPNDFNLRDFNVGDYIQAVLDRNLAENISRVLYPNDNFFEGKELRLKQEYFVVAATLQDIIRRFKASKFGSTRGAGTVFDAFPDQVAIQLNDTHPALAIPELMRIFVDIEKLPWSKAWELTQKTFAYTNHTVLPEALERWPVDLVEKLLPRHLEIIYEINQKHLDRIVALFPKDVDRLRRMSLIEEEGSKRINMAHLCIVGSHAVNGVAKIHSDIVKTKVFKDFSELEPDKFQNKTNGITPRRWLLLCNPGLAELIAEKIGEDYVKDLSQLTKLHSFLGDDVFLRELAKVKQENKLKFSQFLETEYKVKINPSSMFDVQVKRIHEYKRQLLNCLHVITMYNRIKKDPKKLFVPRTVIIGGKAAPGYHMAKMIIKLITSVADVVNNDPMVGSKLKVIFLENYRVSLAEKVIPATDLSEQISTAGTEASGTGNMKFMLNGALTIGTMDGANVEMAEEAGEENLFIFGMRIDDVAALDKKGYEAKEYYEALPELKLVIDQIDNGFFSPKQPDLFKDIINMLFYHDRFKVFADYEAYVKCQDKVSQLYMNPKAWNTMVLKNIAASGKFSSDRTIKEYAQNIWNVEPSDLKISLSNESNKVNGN

[2] = Inhibition of rabbit muscle GPa using Glc-1-P as substrate incubated for 15 mins; set-up: species or system Oryctolagus cuniculus
HepG2 [3] = assay: Cytotoxicity against human HepG2 cells assessed as reduction in cell viability at 100 uM measured after 3 and 24 hrs by MTT assay; assay type: cell-based; conditions: hepg2, 24 h
[4] = biological target: T2, Glycogen phosphorylase, liver form (Homo sapiens) (UniProt P06737); assay: Inhibition of GP in human HepG2 cells assessed as reduction in GP activity at 100 uM incubated for 3 hrs by Bradford reagent based assay relative to control; assay type: cell-based
T2 sequence (whole entry): T1 sequence (P06737 whole entry)
Method in brief: (§1)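 HepG2 cells were seeded at 1.0×10^6 per 60 mm dish and attached for 16–18 h. Glycogen was loaded for 16–18 h with 10 nM dexamethasone, 25 mM glucose and 100 nM insulin. Cells were then exposed to inhibitor or vehicle for 3 h in 5 mM glucose plus 100 nM glucagon. Lysates were sonicated in Tris pH 7.5/Triton/PMSF and cleared at 12,000 g. GP activity (nmol/min/mg, Bradford protein) came from a linear fit of 5 time points.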

[5] = Inhibition of rabbit muscle GPb using alpha-D-glucose-1-phosphate as substrate by Lineweaver-Burk plot analysis; set-up: species or system Oryctolagus cuniculus
[6] = biological target: T2, Glycogen phosphorylase, liver form (Homo sapiens); assay: Inhibition of GP in human HepG2 cells assessed as reduction in GP activity at 500 uM incubated for 3 hrs by Bradford reagent based assay relative to control; assay type: cell-based; method in brief: as §1
HepG2 [7] = assay: Cytotoxicity against human HepG2 cells assessed as reduction in cell viability at >200 uM incubated for 24 hrs by MTT assay; assay type: cell-based; conditions: hepg2, 24 h
[8] = Cytotoxicity against human HepG2 cells assessed as reduction in cell viability at 200 and 300 uM incubated for 3 hrs by MTT assay; assay type: cell-based; conditions: read-out: INH
[9] = Inhibition of rabbit muscle GPb using Glc-1-P as substrate incubated for 15 mins; set-up: species or system Oryctolagus cuniculus
Method in brief: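 Recombinant or rabbit muscle GP assayed by an earlier method. Initial velocities were taken from pseudo-first-order rate constants via the first-order rate equation. Ki came from non-linear regression with explicit weighting of apparent Km against inhibitor concentration, using 4–5 inhibitor levels per compound spanning 1–300 μM.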

[10] = biological target: T2, Glycogen phosphorylase, liver form (Homo sapiens); assay: Inhibition of GP in human HepG2 cells assessed as reduction in GP activity at 335 uM incubated for 3 hrs by Bradford reagent based assay relative to control; assay type: cell-based; method in brief: as §1

OC[C@H]1O[C@@H](c2c[nH]c(-c3ccc4ccccc4c3)n2)[C@H](O)[C@@H](O)[C@@H]1O
Ki [1]: 3.2 µM
Ki [2]: 1.6 µM
Activity (HepG2 [3]): Non-Toxic
inhibition [4]: 60%
Ki [5]: 4.58 µM

OC[C@H]1O[C@@H](c2csc(-c3ccc4ccccc4c3)n2)[C@H](O)[C@@H](O)[C@@H]1O
Ki [1]: 43.6 µM
Ki [2]: 28 µM
inhibition [6]: < 25%
Ki [5]: 26.2 µM
Activity (HepG2 [7]): Toxic
cytotoxicity at 3 h [8]: < 10%

OC[C@H]1O[C@@H](c2nc(-c3ccccc3)n[nH]2)[C@H](O)[C@@H](O)[C@@H]1O
Ki [2]: 1.74 µM

OC[C@H]1O[C@@H](n2nnc(-c3ccccc3)n2)[C@H](O)[C@@H](O)[C@@H]1O
Ki [1]: 134 µM
Ki [9]: 162 µM
Ki [2]: 146 µM

OC[C@H]1O[C@@H](c2nc(-c3ccccc3)cs2)[C@H](O)[C@@H](O)[C@@H]1O
Ki [1]: 180 µM
Ki [2]: 157 µM

OC[C@H]1O[C@@H](c2c[nH]c(-c3ccccc3)n2)[C@H](O)[C@@H](O)[C@@H]1O
Ki [1]: 25.9 µM
Ki [2]: 17.7 µM
inhibition [10]: 50%
inhibition [6]: 60%
Ki [5]: 68.6 µM
Activity (HepG2 [7]): Toxic

OC[C@H]1O[C@@H](c2nc(-c3ccc4ccccc4c3)cs2)[C@H](O)[C@@H](O)[C@@H]1O
Ki [1]: 78 µM
Ki [2]: 69.1 µM

OC[C@H]1O[C@@H](c2csc(-c3ccccc3)n2)[C@H](O)[C@@H](O)[C@@H]1O
Ki [1]: 172 µM
Ki [2]: 75.6 µM
Ki [5]: 326 µM
